Hits are enriched below; roughly 3.6% of the tested compounds scored in any of these assays.
STAT3 activator – STAT3 signaling activation; U3A cells, IL-6 STAT3-luciferase reporter, luminescence; 100% = signal with IL-6 EC80 alone; activation (% of control), % at 5.6 µM; 190,000 compounds, 0.91% hits; AID 871;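 active means activation above the screen-wide mean of compound activation plus 3 SD, cut at about 130% in these data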
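Material: human STAT1-deficient U3A cells with stable STAT3-luciferase reporter / Probe or stimulus: IL-6 stimulus at 33 ng/mL final / Schedule: 1 h compound pre-exposure, 6 h IL-6 stimulation, 37 °C / Technique: luminescence / Read-out basis: percent of IL-6-only median luminescence / Control set: IL-6-only high control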
AHR act – activators of human aryl hydrocarbon receptor; AHR-responsive luciferase reporter cells, luminescence; activation, % at 5 µM; 320,000 compounds, 2.5% hits; AID 2796; in the data active means activation above about 47%
PolyA inh – yeast polyadenylation inhibition; AID 1875; 300,000 compounds, 0.02% hits; activity score, % at 12 µM; S. cerevisiae SKY197-pL101 polyadenylation reporter, beta-gal luminescence; efflux-impaired pdr1/pdr3 knockout yeast; score 100 = 6 SD above DMSO;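 active means lowest replicate activity score at least 50, where 100 means six control SD above control mean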;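 further: yeast exposed to compound for 9 h at 30 °C; higher score means more reporter readthrough which indicates perturbed polyadenylation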
PERK inh – blocks human PERK kinase; Q9NZJ5; CHO PERK-DD fusion, SEAP luminescence translation reporter; inhibition, % at 5.6 µM; 220,000 compounds, 0.17% hits; AID 1416;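 active means inhibition above the mean inhibition of all tested compounds plus 3 SD, set separately per screening campaign, cut at about 2.9% in these data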;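 further: PERK kinase domain activated by AP20187 dimerizer at 100 nM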
HSF1 inh – HSF1 inhibition. NIH3T3-HGL HSE-luciferase, MG132-induced, luminescence 8 h; active compounds read low. activity change, negative = inhibition, % at 7.5 µM (by protocol). 300,000 compounds, 0.77% hits;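 active means more than half of replicate wells show activity change below -50%, luminescence cut by over half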;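 further: luciferase reports HSF-1 transcriptional activity via heat shock element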
Hsp70 act – switches on Hsp70 transcription; HeLa Hsp70 promoter luciferase reporter, luminescence; scaled: vehicle 0, proteasome-inhibitor control 100%; activation, % at 10 µM; 200,000 compounds, 0.04% hits;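 active means activation above the mean across all tested compounds plus 3 SD, cutoff set per campaign, cut at about 5.5% in these data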
Numbers stand for hits; . = inactive; ? = inconclusive; / = no result shown.

SMILES | STAT3 activator | AHR act | PolyA inh | PERK inh | HSF1 inh | Hsp70 act
CC1CN(C(=O)/C=C/c2ccc3c(c2)OCO3)CC(C)O1 (configuration not stated) | . | 60 | . | . | . | .
Cc1nnc(NC(=O)c2nc(S(=O)(=O)Cc3ccccc3C)ncc2Cl)s1 | / | . | . | / | -77.5 | /
Cc1c(N=NC2=C(O)CCCC2=O)c(=O)n(-c2ccccc2)n1C | . | 51 | . | . | . | .
O=C(CSc1nc2c(sc3ccccc32)c(=O)n1-c1ccccc1)NCc1ccco1 | . | 113 | . | . | . | .
COc1cc2[nH]c3c(=O)n(N)c(=O)[nH]c3c2cc1OC | / | . | . | / | . | /
Cc1c(Cl)cccc1NC(=O)CNC(=O)C1CCN(C(=O)Nc2ccccc2)CC1 | / | . | / | / | / | /
O=[N+]([O-])c1cccc(/C=C/c2ccc3cccc(O)c3n2)c1 | / | . | . | / | . | /
CCOc1ccc(NC(=S)NCCCn2ccnc2)cc1 | . | . | . | . | . | .
CCCCCCn1c(SCC(=O)c2c(N)n(C)c(=O)n(C)c2=O)nc2ccccc21 | . | . | . | . | . | .
Cc1nn(-c2ccccc2)c(C)c1/C=N/NC(=O)c1cc(-c2ccccc2)n[nH]1 | . | 47.7 | . | . | . | .
Cc1c(-c2ccc(Cl)cc2)[n+](=O)c2c(n1[O-])CCCC2 | / | . | . | . | . | /
Cc1csc(=O)n1CC(=O)OCC(=O)Nc1cc(Cl)ccc1[N+](=O)[O-] | / | . | . | / | . | /
Cn1c(=O)c(=O)n(C)c2cc(S(=O)(=O)NCCOc3ccccc3Cl)ccc21 | . | . | . | . | . | .
Cc1ccc(S(=O)(=O)NCCC(=O)N2CCN(S(=O)(=O)c3cccc(F)c3)CC2)cc1C | / | . | . | / | . | /
c1ccc(COc2cccc(CN3CCN(c4ccccn4)CC3)c2)cc1 | . | . | . | . | -55 | .
c1ccc(OCCSc2nc3ccccc3o2)cc1 | . | . | . | . | -61.3 | .
COc1cccc(C(=O)O/N=C(\N)c2ccccn2)c1 | / | . | . | / | -86.5 | /
NNc1ncnc2c1cnn2-c1ccccc1 | . | 60.8 | . | . | . | .
Cc1ccc(C(=O)Nc2sc3c(c2C#N)CCCCC3)cc1C | . | 70.8 | . | . | . | .
O=C(CCCc1ccccc1)c1ccc2c(c1)OCCO2 | . | . | . | . | -89 | .
Cc1ccc(NC(=S)NC(=O)C2CCC2)cc1C | / | . | . | / | -59 | /
CCOC(=O)c1oc2ccccc2c1NC(=O)c1cccc(OC)c1 | . | . | . | . | . | .
O=S(=O)(Nc1c(O)ccc2ccccc12)c1cccc2ccccc12 | / | . | . | / | -89.8 | /
COc1ccc(/C=C2\SC(=S)N(CCC(=O)NC3CCCC3)C2=O)cc1OC | / | . | . | / | . | /
CCC(CC)c1nc(NCCC(=O)O)c2ccccc2n1 | . | . | . | 3.1 | . | .
SMILES | STAT3 activator | AHR act | PolyA inh | PERK inh | HSF1 inh | Hsp70 act
CCC(=O)Nc1cc2nn(-c3ccccc3)nc2cc1Cl | . | 50.7 | . | . | . | .
COc1ccccc1CNC(=O)[C@@H]1CCCN1S(=O)(=O)c1ccccc1F | / | . | . | / | . | /
O=C(Cn1nnc2ccccc2c1=O)N[C@H](C(=O)O)c1ccccc1 | / | . | . | . | . | /
N/C(=N\OC(=O)c1cccc2ccccc12)c1ccccn1 | / | 61.2 | . | . | . | /
Cc1ccc(S(=O)(=O)N(CC(=O)NCCSCc2ccco2)c2ccc(F)cc2)cc1 | . | . | . | 3.2 | . | .
NC(=S)N/N=C/c1ccc(-c2cccc([N+](=O)[O-])c2)o1 | . | . | . | . | . | .
S=c1[nH]c(-c2ccccc2)cn1/N=C/c1cccc2ccccc12 | . | 99.0 | . | . | . | .
O=C(CSc1nnc(SCc2cccc3ccccc23)s1)N/N=C/c1c[nH]c2ccccc12 | . | 47.0 | . | . | . | .
COc1ccc(-n2c(C)c(C)c3c(N)ncnc32)cc1 | / | . | . | / | -57.3 | /
CCc1ccccc1NS(=O)(=O)Cc1ccccc1 | / | . | ? | / | . | /
CCn1cc(CNC(=O)C2CCC(=O)N(C3CCCCCC3)C2)cn1 (configuration not stated) | / | . | . | / | . | /
CCOC(=O)c1sc(=NC(=O)c2ccco2)n(C)c1C | 142.8 | . | / | . | / | .
COc1ccc(CNC(=O)C2CCN(S(=O)(=O)c3cccc4nsnc34)CC2)cc1 | / | . | . | / | . | /
COc1ccc(C(=O)Nc2cc(OC)c(Cl)cc2Cl)cc1 | . | 49.6 | . | . | . | .
